Sampled rows, rich in hits. Any-hit rate of the full collection: about 3.4%.
JNK3 blocker: blocks human JNK3 kinase activity | P53779 | purified JNK3 kinase activity, HTS | inhibition, % at 8 µM | 0.61% of 60,000 active | AID 746; in the data active = inhibition above about 17%;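 also: 0% = DMSO and 100% = reference inhibitor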
SF-1 act: activates the human nuclear receptor SF-1; 1.9% of 65,000 active; Q13285; CHO-K1 Gal4-SF-1 LBD luciferase reporter; % increase over DMSO SF-1-specific signal; activation, % at 10 µM; AID 522;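 active = activation above the mean activation of all tested compounds plus 3 SD, cut at about 50% in these data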
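Material: Transient Gal4-SF-1 LBD reporter, CHO-K1 | Input: 4,000 cells/well | Dosing: One dose, 10 µM compound, 1% DMSO | Incubation: 20 h compound treatment, 37 °C | Detection: SteadyLite luciferase luminescence | Evaluation: Percent activation relative to DMSO median and mock-transfected background | Benchmarks: DMSO-treated SF-1-transfected cells as negative, DMSO-treated mock-transfected cells lacking SF-1 as background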
Hsp90 inh: displaces geldanamycin probe from tumor Hsp90; P07900; NCI-N417 lysate Hsp90, Cy3B-geldanamycin FP displacement; inhibition, % at 30 µM; 0.35% of 64,000 active; AID 429;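 active = inhibition above 50%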;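 also: 0% = tracer plus lysate wells and 100% = tracer alone without lysate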
MKP-1 inh: blocks human MKP-1 phosphatase activity; P28562; recombinant MKP-1, OMFP hydrolysis fluorescence; inhibition, %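 (compounds tested at a single concentration somewhere between 10 and 100 µM)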; 0.15% of 65,000 active; AID 374;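 active = inhibition above about 50%, limit read from the data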;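 also: 0% = DMSO max control wells and 100% = wells with enzyme stopped by NaOH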
Target sequence (P28562 whole entry, looked up): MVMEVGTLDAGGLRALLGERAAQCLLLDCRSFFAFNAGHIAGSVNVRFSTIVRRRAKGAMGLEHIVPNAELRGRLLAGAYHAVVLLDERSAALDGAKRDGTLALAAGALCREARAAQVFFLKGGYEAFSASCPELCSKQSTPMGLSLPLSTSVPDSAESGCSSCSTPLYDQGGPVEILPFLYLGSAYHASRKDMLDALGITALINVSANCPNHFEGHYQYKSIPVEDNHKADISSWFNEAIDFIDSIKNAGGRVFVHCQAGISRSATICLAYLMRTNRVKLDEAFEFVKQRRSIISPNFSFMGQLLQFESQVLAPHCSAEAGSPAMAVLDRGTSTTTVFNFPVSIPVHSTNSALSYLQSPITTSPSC
RORa activator: activators of human nuclear receptor RORA. P35398. CHO-K1 Gal4-RORA LBD luciferase reporter, luminescence; percent increase over mock-subtracted basal signal. 1.5% of 65,000 active. activation, % at 10 µM. AID 560;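 active = activation above the mean of all tested compounds plus 3 SD, cut at about 49% in these data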;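 also: 0% = DMSO-treated RORA cells and 100% = added signal equal to DMSO minus mock-transfected cells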
Cdc25B block: inhibitors of human Cdc25B phosphatase; P30305; recombinant Cdc25B, OMFP fluorescence Ex485/Em525; inhibition, %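 (compounds tested at 10 µM final in the well)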; 0.1% of 65,000 active; in the data active = inhibition above about 50%
* hit, by the source's call; i = inactive; · = no result shown.

SMILES | JNK3 blocker | SF-1 act | Hsp90 inh | MKP-1 inh | RORa activator | Cdc25B block
CCOc1ccc(C2CC(=O)NC3=C2C(=O)CCC3)cc1 (configuration not stated) | 45* | 3 | 1 | 8 | 6 | -4
Cc1ccc2c(CC(=O)NCc3ccco3)coc2c1C | -5 | 23 | 0 | -10 | 52* | 2
COc1ccccc1N1CCN(S(=O)(=O)c2cnc[nH]2)CC1 | -2 | -9 | 0 | 7 | -8 | -2
Cc1noc(C)c1CSc1nc2ccccc2s1 | 2 | 19 | -4 | -11 | 4 | -19
Cc1cc(C(=O)Nc2sc3c(c2C#N)CCC3)no1 | -2 | 116* | -11 | 24 | 60* | 3
CCC(=O)Nc1ccc(NC(=O)c2ccco2)c(OC)c1 | 7 | 12 | 4 | 1 | 45 | -1
c1ccc(OCc2nc3ccccc3s2)cc1 | 0 | 42 | -3 | 0 | 44 | -12
O=c1[nH]cnc2cc(-c3ccccc3)sc12 | 9 | 56* | -1 | -16 | 18 | -37
O=c1c(O)c(-c2ccc(O)c(O)c2)oc2cc(O)cc(O)c12 | · | · | 103* | · | · | ·
Cn1c(CN2CCCC2)nc2cc(NC(=O)c3ccco3)ccc21 | 0 | 50* | -14 | 6 | 48 | -8
CC1CCC2(CC1)NC(=O)N(Cc1nc(-c3ccccc3)no1)C2=O (configuration not stated) | -9 | 12 | -4 | 8 | -11 | -7
O=C(CN1C(=O)c2ccccc2C1=O)Nc1ccc(-c2nc3ccccc3o2)cc1 | 0 | -2 | 3 | 33 | -1 | -2
Cc1nc2nc(-c3ccccc3)nn2c(C)c1Cl | -5 | 103* | 0 | 10 | 77* | -1
CCn1c(Cc2ccc(OC)cc2)nnc1SCC(=O)Nc1cccc(C(=O)OC)c1 | -2 | -3 | -2 | -6 | -12 | -18
COc1ccc(S(=O)(=O)Nc2ccc3c(c2)OCO3)cc1C(=O)O | -7 | 2 | -3 | -2 | 13 | -2
NC(=S)c1ccc[n+]([C@@H]2O[C@@H](COP(=O)([O-])OP(=O)(O)OC[C@H]3O[C@@H](n4cnc5c(N)ncnc54)C(OP(=O)(O)O)[C@H]3O)C(O)C2O)c1 (some centres not stated) | · | · | 0 | · | · | ·
Cc1nn(CC(=O)NC(C)c2ccccc2)c(=O)c2ccccc12 (configuration not stated) | 9 | -18 | 1 | -6 | -2 | -7
CCOc1ccc(NC(=O)c2cc3n(n2)C(C(F)(F)F)CC(c2ccco2)N3)cc1 (configuration not stated) | 6 | 18 | 1 | 16 | 60* | -12
CCSc1nnc(NC(=O)c2cccc(OCc3c(C)noc3C)c2)s1 | · | -3 | · | 4 | -2 | -4
C=CCn1c(C)cc(C(=O)CSc2nnc(NCc3ccccc3)s2)c1C | -1 | 59* | -7 | 25 | 32 | -4
COC(=O)c1ccc(-c2nc3ccccc3o2)cc1 | 2 | 46 | -4 | 4 | 2 | -4
O=C(CSc1nc2ccccc2[nH]1)c1ccco1 | 6 | 23 | 26 | 9 | -2 | -3
COc1ccc(C(=O)c2oc3ccccc3c2N)cc1 | 4 | 42 | -4 | -2 | 36 | 1
c1ccc(-n2ncc3c(NCC4CCCO4)ncnc32)cc1 (configuration not stated) | -4 | 81* | -6 | -14 | 57* | 1
O=C(CSc1nc2c(sc3ccccc32)c(=O)n1CCO)NCC1CCCO1 (configuration not stated) | 2 | -1 | -1 | 5 | 3 | -16
SMILES | JNK3 blocker | SF-1 act | Hsp90 inh | MKP-1 inh | RORa activator | Cdc25B block
CC(C)(C)NC(=O)c1ccc2nccnc2c1 | 3 | 3 | -7 | -28 | -20 | -2
CCCCn1nnc(NC(=O)CC23CC4CC(CC(C4)C2)C3)n1 | -3 | 17 | 4 | 8 | -18 | -3
COc1ccccc1N1CCN(c2ccc(-c3ccccc3)nn2)CC1 | · | -12 | · | 12 | -32 | -5
O=C(CCNS(=O)(=O)c1cccs1)N1CCCCCC1 | 4 | 60* | -3 | 6 | 32 | -20
Cc1cc(C)cc(N2C(=O)C3C4C=CC(C4)C3C2=O)c1 (configuration not stated) | 2 | 8 | 1 | -10 | -14 | 9
Cc1csc(-c2coc3cc(O)cc(C)c3c2=O)n1 | 13 | 68* | -5 | -15 | 66* | -19
N#C/C(=C\c1ccc(O)c(O)c1)S(=O)(=O)c1ccccc1 | 4 | -5 | 42 | 12 | -7 | 9
O=C(Nc1ccc2c(c1)oc1ccccc12)c1cccnc1 | -2 | 55* | 1 | 30 | 38 | -2
Cc1cccc2cc(CN(CCc3ccccc3)C(=O)N3CCOCC3)c3nnnn3c12 | 0 | -20 | -1 | -6 | 16 | -1
COc1ccccc1CN(Cc1cc2cc(C)cc(C)c2[nH]c1=O)Cc1nnnn1CC1CCCO1 (configuration not stated) | 6 | 49 | 0 | 40 | 54* | -10
Cn1c(=O)oc2cc(S(=O)(=O)NCCC(=O)NC3CCCC3)ccc21 | 2 | 8 | 0 | 52* | -14 | -19
Cc1ccc(-c2nc(-c3cccnc3)no2)c(C)c1 | -3 | 45 | -4 | -2 | 26 | -15
Cc1c(C(=O)NCc2cccnc2)sc2nc(-c3ccccc3)cn12 | 0 | 33 | -3 | 13 | 54* | 3
Cc1ccc(C2c3c(oc4ccccc4c3=O)C(=O)N2c2nnc(C(C)C)s2)o1 (configuration not stated) | 0 | -45 | -2 | 7 | -4 | -14
O=C(c1cccc(F)c1)N1CCCC(C(=O)N2CCCC2)C1 (configuration not stated) | 35* | -1 | -2 | -8 | 0 | 22
O=C(NCC1COc2ccccc2O1)c1ccc(Cl)cc1 (configuration not stated) | 3 | 60* | 0 | -19 | 32 | -6
Cc1nn(C(C)C(=O)O)c(=O)c2c1sc1ccccc12 (configuration not stated) | 21* | 2 | -5 | 29 | -6 | 4
O=C(CC1Sc2ccccc2NC1=O)Nc1cccc(-c2nnc3n2CCCCC3)c1 (configuration not stated) | -1 | 13 | -1 | 2 | 4 | -10
COc1ccc(-n2ncc3c(NCc4cccs4)ncnc32)cc1 | 15 | 82* | 2 | -2 | 36 | 2
CCOC(=O)c1ccc(NC(=O)C2CCCO2)cc1 (configuration not stated) | 0 | 64* | -2 | -5 | 12 | -9
CN[C@H](CC(C)C)C(=O)N[C@H]1C(=O)N[C@@H](CC(N)=O)C(=O)N[C@H]2C(=O)N[C@H]3C(=O)N[C@H](C(=O)N[C@H](C(=O)O)c4cc(O)cc(O)c4-c4cc3ccc4O)[C@H](O)c3ccc(c(Cl)c3)Oc3cc2cc(c3O[C@@H]2O[C@H](CO)[C@@H](O)[C@H](O)[C@H]2O[C@H]2C[C@](C)(N)[C@H](O)[C@H](C)O2)Oc2ccc(cc2Cl)[C@H]1O | · | · | i | · | · | ·
CC1CCN(C(=O)CSc2nnc(Cc3cc(=O)[nH]c(=O)[nH]3)n2-c2ccc(Cl)cc2)CC1 | -1 | 12 | -2 | 4 | 6 | -12
c1ccc(Cn2c(SCc3nc4ccccc4s3)nnc2-c2ccco2)cc1 | 1 | 7 | -2 | 20 | 2 | -15
Cc1nn(C)cc1C1C2=C(CC(C)(C)CC2=O)OC2=C1C(=O)CC(C)(C)C2 | -5 | 8 | 4 | -6 | -2 | 4
c1ccc(-n2cnnc2SCc2nc3ccccc3s2)cc1 | 5 | 58* | -11 | 18 | 34 | -1

Screening data as filed in PubChem.
